Experimental data reported in ChEMBL document CHEMBL1151957, “Design and synthesis of novel C14-hydroxyl substituted triptolide derivatives as potential selective antitumor agents” (J Med Chem, 2009).
Calls of active or inactive are those of the source. The rule behind the calls is not given here.

Columns and labels:
[1] = test system: PC-3; assay: Cytotoxicity against human PC3 cells by SRB assay; format: functional, cell-based
Procedure, shortened: (§1)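 Cells grown in RPMI 1640 with 10% heat-inactivated FBS, 2 mmol/L glutamine, 10 mmol/L HEPES pH 7.4, 5% CO2, 37 °C; MCF-7/ADR also given 1 mmol/L pyruvate and 0.01 mg/mL insulin. Treated in triplicate with graded concentrations for 72 h at 37 °C, read by SRB. IC50 (50% growth inhibition vs control) by logit method; three independent experiments.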

[2] = test system: SK-OV-3; assay: Cytotoxicity against human SKOV3 cells by SRB assay; format: functional, cell-based; procedure, shortened: as §1
[3] = test system: MDA-MB-468; assay: Cytotoxicity against human MDA-MB-468 cells by SRB assay; format: functional, cell-based; procedure, shortened: as §1
[4] = test system: MDR; assay: Cytotoxicity against multidrug-resistant human KB/VCR cells by SRB assay in presence of MDR reversing agent verapamil; format: functional, cell-based
Procedure, shortened: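 KB/VCR cells exposed to test agents together with the MDR reversal agent verapamil. Growth inhibition was read by SRB assay after 72 h treatment; each point is the mean of three independent experiments.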

[5] = test system: MDA-MB-468; assay: Antitumor activity against human MDA-MB-468 cells xenografted in BALB/cA nu/nu mouse assessed as tumor growth inhibition at 1 to 4 mg/kg, po; format: functional, organism-based
Procedure, shortened: (§2)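 Nude BALB/cA nu/nu mice, 4-5 weeks old, received 1 mm³ tumor fragments implanted sc into the right flank by trocar. At 100-200 mm³ they were randomized, six per group, and dosed po daily in vehicle; controls got vehicle alone. Calipers twice weekly; V = length×width²/2; RTV = Vt/V0; T/C (%) = mean RTV treated / mean RTV control ×100. Student t test.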

[6] = test system: MCF7; assay: Resistant factor, ratio of IC50 for multidrug-resistant human MCF7/ADR cells to IC50 for human MCF7 cells; format: functional
Procedure, shortened: (§3)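 Resistance factor is the IC50 in the MDR line divided by the IC50 in its parental line. Both come from 72 h growth-inhibition assays: MTT for the leukemia pair, SRB for the solid-tumor pairs.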

[7] = test system: MOLT-4; assay: Cytotoxicity against human MOLT4 cells after 72 hrs by MTT assay; format: functional, cell-based; details: MOLT-4, 72 h
Procedure, shortened: (§4)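 Cells grown at 37 °C in 5% CO2 in RPMI 1640 with 10% heat-inactivated FBS, glutamine, antibiotics and HEPES; MCF-7 medium also had sodium pyruvate and insulin. Cells in 96-well plates were treated in triplicate with graded concentrations for 72 h at 37 °C. Read-out was MTT for leukemia lines and SRB for solid-tumor lines. IC50 was set relative to control by the logit method, as mean ± SD of three independent experiments.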

[8] = test system: PC-3; assay: Cytotoxicity against human PC3 cells after 72 hrs by […]; format: functional, cell-based; details: PC-3, 72 h; procedure, shortened: as §4
[9] = test system: MCF7; assay: Cytotoxicity against human MCF7 cells after 72 hrs […]; format: functional, cell-based; details: MCF7, 72 h; procedure, shortened: as §4
[10] = test system: Mus musculus; assay: Systemic toxicity in BALB/cA nu/nu mouse at 1 to 4 mg/kg, po; format: organism-based; set-up: dose 1-4 mg/kg, route oral; details: in vivo
Procedure, shortened: (§5)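 Female-unspecified BALB/cA nu/nu mice, 4-5 weeks old, carried sc 1 mm³ tumor fragments in the right flank. At 100-200 mm³, mice were randomized six per group and given compound po daily in vehicle, with vehicle-only controls, over about 21 days. Endpoints were deaths, systemic toxicity, body weight, and gross anatomy of liver and kidney.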

[11] = test system: SK-OV-3; assay: Cytotoxicity against human SKOV3 cells after 72 hrs by […]; format: functional, cell-based; details: SK-OV-3, 72 h; procedure, shortened: as §4
[12] = Cytotoxicity against human Rh30 cells after 72 hrs by […]; format: functional, cell-based; details: SJRH30, 72 h; procedure, shortened: as §4
[13] = test system: KB; assay: Resistant factor, ratio of IC50 for multidrug-resistant human KB/VCR cells to IC50 for human KB cells; format: functional; procedure, shortened: as §3
[14] = test system: K562; assay: Resistant factor, ratio of IC50 for multidrug-resistant human K562/A02 cells to IC50 for human K562 cells; format: functional; procedure, shortened: as §3
[15] = Cytotoxicity against multidrug-resistant human MCF7/ADR cells by SRB assay; format: functional, cell-based; details: NCI/ADR-RES; procedure, shortened: as §1
[16] = test system: SK-OV-3; assay: Antitumor activity against human SKOV3 cells xenografted in BALB/cA nu/nu mouse assessed as tumor growth inhibition at 1 mg/kg, po relative to control; format: functional; procedure, shortened: as §2
[17] = test system: SK-OV-3; assay: Antitumor activity against human SKOV3 cells xenografted in BALB/cA nu/nu mouse assessed as tumor growth inhibition at 2 mg/kg, po measured on day 21 postinfection; format: functional; set-up: scale not given: the % may be the effect or the level left; procedure, shortened: as §2
[18] = test system: SGC-7901; assay: Antitumor activity against human SGC7901 cells xenografted in BALB/cA nu/nu mouse assessed as tumor growth inhibition at 4 mg/kg, po; format: functional; set-up: scale not given: the % may be the effect or the level left; procedure, shortened: as §2
[19] = test system: SK-OV-3; assay: Antitumor activity against human SKOV3 cells xenografted in BALB/cA nu/nu mouse assessed as tumor growth inhibition at 4 mg/kg, po measured on day 21 postinfection; format: functional; set-up: scale not given: the % may be the effect or the level left; procedure, shortened: as §2
[20] = test system: Mus musculus; assay: Toxicity in BALB/cA nu/nu mouse assessed as mortality at 1 to 4 mg/kg, po; format: organism-based; set-up: dose 1-4 mg/kg, route oral; details: in vivo; procedure, shortened: as §5
[21] = test system: PC-3; assay: Antitumor activity against human PC3 cells xenografted in BALB/cA nu/nu mouse assessed as tumor growth inhibition at 4 mg/kg, po measured on day 21 postinfection; format: functional, organism-based; set-up: dose 4 mg/kg; procedure, shortened: as §2
[22] = test system: PC-3; assay: Antitumor activity against human PC3 cells xenografted in BALB/cA nu/nu mouse assessed as tumor growth inhibition at 2 mg/kg, po measured on day 21 postinfection; format: functional, organism-based; set-up: dose 2 mg/kg; procedure, shortened: as §2
[23] = test system: DU-145; assay: Cytotoxicity against human DU145 cells after 72 hrs by […]; format: functional, cell-based; details: DU-145, 72 h; procedure, shortened: as §4
[24] = test system: SMMC-7721; assay: Antitumor activity against human SMMC7721 cells xenografted in BALB/cA nu/nu mouse assessed as tumor growth inhibition at 1 to 4 mg/kg, po; format: functional, organism-based; procedure, shortened: as §2
[25] = test system: HCT-116; assay: Cytotoxicity against human HCT116 cells after 72 hrs […]; format: functional, cell-based; details: HCT-116, 72 h; procedure, shortened: as §4
[26] = test system: SGC-7901; assay: Cytotoxicity against human SGC7901 cells after 72 hrs by SRB assay; details: SGC-7901, 72 h
[27] = Cytotoxicity against human 786-O cells after 72 hrs […]; format: functional, cell-based; details: 786-0, 72 h; procedure, shortened: as §4
[28] = test system: U-251; assay: Cytotoxicity against human U251 cells after 72 hrs […]; format: functional, cell-based; details: U-251, 72 h; procedure, shortened: as §4
[29] = Cytotoxicity against human HO8910 cells after 72 hrs by […]; format: functional, cell-based; details: HO-8910, 72 h; procedure, shortened: as §4
[30] = test system: Mus musculus; assay: Toxicity in BALB/cA nu/nu mouse assessed as change in body weight at 1 to 4 mg/kg, po; format: organism-based; set-up: dose 1-4 mg/kg, route oral; details: in vivo; procedure, shortened: as §5
[31] = Cytotoxicity against multidrug-resistant human K562/A02 cells by MTT assay
[32] = test system: Mus musculus; assay: Toxicity in BALB/cA nu/nu mouse assessed as change in liver gross anatomy at 1 to 4 mg/kg, po; format: organism-based; set-up: dose 1-4 mg/kg, route oral; details: in vivo; procedure, shortened: as §5
[33] = test system: A549; assay: Cytotoxicity against human A549 cells after 72 hrs by SRB assay; details: A549, 72 h
[34] = test system: Bel-7402; assay: Cytotoxicity against human Bel7402 cells after 72 hrs by […]; format: functional, cell-based; details: Bel-7402, 72 h; procedure, shortened: as §4
[35] = Cytotoxicity against human SW1116 cells after 72 hrs by […]; format: functional, cell-based; details: SW 1116, 72 h; procedure, shortened: as §4
[36] = test system: SMMC-7721; assay: Cytotoxicity against human SMMC7721 cells after 72 hrs […]; format: functional, cell-based; details: SMMC-7721, 72 h; procedure, shortened: as §4
[37] = test system: HCT-15; assay: Cytotoxicity against human HCT15 cells after 72 hrs […]; format: functional, cell-based; details: HCT-15, 72 h; procedure, shortened: as §4
[38] = test system: MDA-MB-231; assay: Cytotoxicity against human MDA-MB-231 cells after 72 hrs […]; format: functional, cell-based; details: MDA-MB-231, 72 h; procedure, shortened: as §4
[39] = test system: Mus musculus; assay: Toxicity in BALB/cA nu/nu mouse assessed as change in kidney gross anatomy at 1 to 4 mg/kg, po; format: organism-based; set-up: dose 1-4 mg/kg, route oral; details: in vivo; procedure, shortened: as §5
[40] = test system: K562; assay: Cytotoxicity against human K562 cells after 72 hrs by MTT assay; format: functional, cell-based; details: K562, 72 h; procedure, shortened: as §4
[41] = test system: MKN-28; assay: Cytotoxicity against human MKN28 cells after 72 hrs […]; format: functional, cell-based; details: MKN-28, 72 h; procedure, shortened: as §4
[42] = test system: KB; assay: Cytotoxicity against human KB cells after 72 hrs […]; format: functional, cell-based; procedure, shortened: as §4
[43] = test system: HeLa; assay: Cytotoxicity against human HeLa cells after 72 hrs […]; format: functional, cell-based; procedure, shortened: as §4

Compound: CC(C)[C@]12O[C@H]1[C@@H]1O[C@]13[C@]1(O[C@H]1C[C@H]1C4=C(CC[C@@]13C)C(=O)OC4)[C@@]21CO1
- IC50 [1]: 2.7 µM
- IC50 [2]: 1.56 µM
- IC50 [3]: 1.92 µM

Compound: CC[C@]1(O)C[C@H]2CN(CCc3c([nH]c4ccccc34)[C@@](C(=O)OC)(c3cc4c(cc3OC)N(C=O)[C@H]3[C@@](O)(C(=O)OC)[C@H](OC(C)=O)[C@]5(CC)C=CCN6CC[C@]43[C@@H]65)C2)C1
- Activity [4]: Active

Compound: CC(C)[C@]12O[C@H]1[C@@H]1O[C@]13[C@]1(O[C@H]1C=C1C4=C(CC[C@@]13C)C(=O)OC4)[C@]21CO1
- IC50 [1]: 1.8 µM
- IC50 [2]: 0.57 µM
- IC50 [3]: 1.14 µM

Compound: CC(C)[C@]12O[C@H]1[C@@H]1O[C@]13[C@]1(O[C@H]1C[C@H]1C4=C(CC[C@@]13C)C(=O)OC4)[C@]21CO1
- Activity [5]: inactive
- Ratio IC50 [6]: 2.53
- IC50 [7]: 0.251 µM
- IC50 [8]: 0.637 µM
- IC50 [9]: 0.36 µM
- Activity [10]: Non-toxic
- IC50 [11]: 0.27 µM
- IC50 [12]: 0.293 µM
- Ratio IC50 [13]: 0.77
- Ratio IC50 [14]: 1.76
- IC50 [15]: 0.91 µM
- T/C [16]: 50.2%
- Activity [17]: 87.5%
- Activity [18]: 75%
- Activity [19]: 97.4%
- Activity [20]: Non-toxic
- Activity [21]: Active
- Activity [22]: Active
- IC50 [1]: 0.27 µM
- IC50 [23]: 0.256 µM
- Activity [24]: inactive
- IC50 [25]: 0.219 µM
- IC50 [26]: 0.175 µM
- IC50 [27]: 0.386 µM
- IC50 [28]: 0.657 µM
- IC50 [29]: 0.538 µM
- Activity [30]: Non-toxic
- IC50 [31]: 0.74 µM
- Activity [32]: Non-toxic
- IC50 [33]: 0.702 µM
- Activity [4]: Active
- IC50 [34]: 0.332 µM
- IC50 [35]: 0.907 µM
- IC50 [2]: 0.1 µM
- IC50 [36]: 0.35 µM
- IC50 [37]: 0.648 µM
- IC50 [38]: 0.28 µM
- Activity [39]: Non-toxic
- IC50 [40]: 0.421 µM
- IC50 [3]: 0.18 µM
- IC50 [41]: 2.54 µM
- IC50 [42]: 0.615 µM
- IC50 [43]: 0.507 µM

Compound: CC(C)[C@]12O[C@H]1[C@@H]1O[C@]13[C@]1(O[C@H]1C[C@H]1C4=C(CC[C@@]13C)C(=O)OC4)[C@]21COS(=O)(=O)O1
- IC50 [1]: 13.9 µM
- IC50 [2]: > 100 µM
- IC50 [3]: > 100 µM
